Hep lipid drop = inhibitors of hepatocyte lipid droplet formation, primary screen, imaging, high-throughput imaging, BODIPY stain; AML12 mouse hepatocytes, oleate lipid droplets; inhibition, % at 6.5 µM; 240,000 tested, 0.4% active;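 active = lipid droplet intensity inhibited by at least 50%, with more than 500 cells counted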
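Test system: AML12 mouse liver cells; schedule: overnight exposure; technique: high-content imaging of BODIPY-stained droplets and DAPI nuclei; read-out: % inhibition of corrected integrated BODIPY droplet signal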
TLR4 MyD88 comp = inhibitors of TLR4-MyD88 association in cells, primary screen, cell-based, HeLa CL3-4, BLA complementation, FRET ratio. Toll-like receptor 4 (Homo sapiens) + Myeloid differentiation primary response protein …. HeLa CL3-4 TLR4/MyD88 BLA complementation. inhibition, % at 8.4 µM. 200,000 tested, 0.18% active. AID 861, 2007; in the data active = inhibition above about 25%
SR-BI uptake up = activators of SR-BI mediated DiI-HDL uptake, primary screen, ldlA[mSR-BI] CHO cells, DiI fluorescence. 3 h; 100 = double the neutral-control signal. activation, % at 12.5 µM. 320,000 tested, 0.096% active. AID 504775, 2011;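 active = mean replicate activation of at least 60% and every replicate at or above 60%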
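Test system: SR-BI-overexpressing, LDLR-lacking CHO cells. Measured by: DiI fluorescence, bottom read. Medium: Ham's F12 with 0.5% BSA, HEPES 25 mM, pH 7.4. Timing: 3 h uptake period with compound, 37 °C.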
SR-BI DiI inh = inhibitors of SR-BI mediated HDL lipid uptake, primary screen, ldlA[mSR-BI] cells, fluorescence, single point. Scavenger receptor class B member 1 (Mus musculus), Q61009. ldlA[mSR-BI] CHO cells, DiI-HDL uptake fluorescence, 3 h. inhibition, % at 12.5 µM. 320,000 tested, 0.96% active. AID 488896, 2010;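 active = mean replicate inhibition of at least 70% and a set share of replicates each scoring 70 or more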
Target sequence (Q61009 whole entry, looked up): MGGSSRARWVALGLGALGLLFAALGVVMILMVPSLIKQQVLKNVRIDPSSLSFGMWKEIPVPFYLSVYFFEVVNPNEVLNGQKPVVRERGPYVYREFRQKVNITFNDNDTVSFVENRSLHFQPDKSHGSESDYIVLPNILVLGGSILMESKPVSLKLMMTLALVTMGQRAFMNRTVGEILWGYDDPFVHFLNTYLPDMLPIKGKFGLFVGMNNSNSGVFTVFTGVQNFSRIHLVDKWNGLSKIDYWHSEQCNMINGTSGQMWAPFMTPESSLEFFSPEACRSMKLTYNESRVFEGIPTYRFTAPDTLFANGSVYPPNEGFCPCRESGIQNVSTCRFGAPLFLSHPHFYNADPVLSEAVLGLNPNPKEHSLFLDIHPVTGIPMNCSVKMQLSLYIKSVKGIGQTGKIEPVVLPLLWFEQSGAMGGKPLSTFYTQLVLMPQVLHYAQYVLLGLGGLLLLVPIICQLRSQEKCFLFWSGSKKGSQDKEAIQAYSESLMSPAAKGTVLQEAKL
NOD2 RIPK2 PPI = NOD2-RIPK2 binding disruptors in cells, primary screen, fluorescence, CHO cells, BLA complementation. Receptor-interacting serine/threonine-protein kinase 2 (Homo sapiens), O43353. CCF4 ratio. inhibition, % at 4.98 µM. 360,000 tested, 0.38% active. AID 624267, 2012; in the data active = inhibition above about 21%
TLR9-MyD88 inh = inhibitors of TLR9-MyD88 association in cells, primary screen, cell-based, CHO, BLA complementation, fluorescence; Toll-like receptor 9 (Homo sapiens) + Myeloid differentiation primary response protein …; CCF4 FRET ratio; inhibition, % at 4.98 µM; 340,000 tested, 0.21% active; AID 504734, 2011;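 active = inhibition above the mean over all tested compounds plus 3 SD, cut at about 21% in these data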
Hits are given with their value. Rows were chosen to be rich in hits. Some 1.6% of all compounds tested hit in one or more screens of this group.

How did COc1ccc(Nc2sc(C(=O)c3ccc(Cl)cc3)c(N)c2C(=O)Nc2ccccc2OC)cc1 do in these assays?
Hep lipid drop: inactive; TLR4 MyD88 comp: inactive; SR-BI uptake up: inactive; SR-BI DiI inh: 92.7; NOD2 RIPK2 PPI: inactive; TLR9-MyD88 inh: inactive

How did CC12CN3CC(C)(CN(C1)C3c1ccc(Cl)cc1Cl)C2O (stereo unspecified) do in these assays?
TLR4 MyD88 comp: inactive; SR-BI uptake up: 79; SR-BI DiI inh: inactive; NOD2 RIPK2 PPI: inactive; TLR9-MyD88 inh: inactive

Results for Cc1ccc(-c2c(C(=O)N/N=C/c3cccs3)nnn2-c2nonc2N)cc1 ?
Hep lipid drop: inactive; SR-BI uptake up: inactive; SR-BI DiI inh: inactive; NOD2 RIPK2 PPI: inactive; TLR9-MyD88 inh: inactive

Results for CC(C)Oc1ccc(C(=O)/C=C2/C(=O)Nc3ccccc32)cc1 ?
Hep lipid drop: inactive; SR-BI uptake up: inactive; SR-BI DiI inh: inactive; NOD2 RIPK2 PPI: inactive; TLR9-MyD88 inh: inactive

Results for CC(C)CN1Cc2ccccc2Oc2cc(Br)ccc2S1(=O)=O ?
SR-BI uptake up: inactive; SR-BI DiI inh: inactive; NOD2 RIPK2 PPI: inactive; TLR9-MyD88 inh: inactive

How did COc1cccc(/C=C2\SC(=S)N(CCC(=O)NNC(=O)c3ccccc3OC)C2=O)c1 do in these assays?
Hep lipid drop: inactive; NOD2 RIPK2 PPI: inactive; TLR9-MyD88 inh: inactive

How did COc1ccc(C)cc1NC(=O)C(Sc1nnc(Nc2cc(C)ccc2OC)s1)c1ccccc1 (stereo unspecified) do in these assays?
Hep lipid drop: 73; TLR4 MyD88 comp: inactive; SR-BI uptake up: inactive; SR-BI DiI inh: inactive; NOD2 RIPK2 PPI: inactive; TLR9-MyD88 inh: inactive

What do the screens show for `Cn1c(-c2ccc(F)cc2)cnc1NCc1ccc(F)cc1F`?
SR-BI uptake up: inactive; SR-BI DiI inh: inactive; NOD2 RIPK2 PPI: inactive; TLR9-MyD88 inh: inactive

How did C=CCNC(=O)CN1N=C(c2ccc(C)cc2)CCC1=O do in these assays?
Hep lipid drop: inactive; SR-BI uptake up: inactive; SR-BI DiI inh: inactive; NOD2 RIPK2 PPI: inactive; TLR9-MyD88 inh: inactive

Results for COc1ccc(NC(=O)c2ccc(NC(=O)COC(=O)c3cnc(C)cn3)cc2)cc1 ?
SR-BI uptake up: inactive; SR-BI DiI inh: inactive; NOD2 RIPK2 PPI: inactive; TLR9-MyD88 inh: inactive

Results for COc1ccc(C(=O)Nc2nc3c(s2)Cc2cc(OC)ccc2-3)cc1 ?
TLR4 MyD88 comp: inactive; SR-BI uptake up: inactive; SR-BI DiI inh: 87; NOD2 RIPK2 PPI: inactive; TLR9-MyD88 inh: inactive

What do the screens show for `COc1ccccc1/C=C1\SC(=S)N(CCC(=O)NNC(=O)c2ccccc2O)C1=O`?
Hep lipid drop: inactive; SR-BI DiI inh: 124.3; NOD2 RIPK2 PPI: inactive; TLR9-MyD88 inh: inactive

Results for Oc1ccccc1C=NNc1nc2ccccc2s1 ?
SR-BI uptake up: inactive; SR-BI DiI inh: 101.0; NOD2 RIPK2 PPI: inactive; TLR9-MyD88 inh: inactive

How did COC(CN(C)C(=O)c1ccc2c(c1)NC(=O)c1ccccc1S2)OC do in these assays?
Hep lipid drop: inactive; SR-BI uptake up: inactive; SR-BI DiI inh: inactive; NOD2 RIPK2 PPI: inactive; TLR9-MyD88 inh: inactive

What do the screens show for `COc1cc2c(cc1OC)-c1cc(NC3CCCC3)nc(=O)n1CC2`?
TLR4 MyD88 comp: inactive; SR-BI uptake up: inactive; SR-BI DiI inh: inactive; NOD2 RIPK2 PPI: inactive; TLR9-MyD88 inh: inactive

What do the screens show for `COc1ccc(CNC(=O)c2cc(-c3ccncc3)nc3c(C)cc(C)cc23)cc1OC`?
TLR4 MyD88 comp: inactive; SR-BI uptake up: inactive; SR-BI DiI inh: 72; NOD2 RIPK2 PPI: inactive; TLR9-MyD88 inh: inactive

How did CS(=O)(=O)N1CCN(c2ccccc2NC(=O)c2cccc3ccccc23)CC1 do in these assays?
Hep lipid drop: inactive; TLR4 MyD88 comp: inactive; SR-BI uptake up: inactive; SR-BI DiI inh: inactive; NOD2 RIPK2 PPI: inactive; TLR9-MyD88 inh: inactive

Results for c1ccc(N2[C@@H]3c4ccccc4C[C@H]2c2ccccc23)cc1 ?
NOD2 RIPK2 PPI: inactive

What do the screens show for `Cc1cc(C)c2nc(NNC(=O)c3ccc(S(=O)(=O)N4CCCC(C)C4)cc3)sc2c1` (stereo unspecified)?
Hep lipid drop: inactive; TLR4 MyD88 comp: inactive; SR-BI uptake up: inactive; SR-BI DiI inh: 115.3; NOD2 RIPK2 PPI: inactive; TLR9-MyD88 inh: inactive

What do the screens show for `COc1ccc(-c2nn(-c3ccccc3)cc2/C=N/NC(=O)c2ccc(Br)o2)cc1`?
TLR4 MyD88 comp: inactive; SR-BI uptake up: inactive; SR-BI DiI inh: 82; NOD2 RIPK2 PPI: inactive; TLR9-MyD88 inh: inactive

How did O=C(Nc1ccccn1)c1ccc(C(=O)Nc2ccccn2)cc1 do in these assays?
Hep lipid drop: inactive; SR-BI uptake up: inactive; SR-BI DiI inh: inactive; NOD2 RIPK2 PPI: inactive; TLR9-MyD88 inh: inactive

How did CC(=O)Nc1ccc(S(=O)(=O)N(C)CC(=O)OCC(=O)Nc2cc(C)on2)cc1 do in these assays?
SR-BI uptake up: inactive; SR-BI DiI inh: inactive; NOD2 RIPK2 PPI: inactive; TLR9-MyD88 inh: inactive

What do the screens show for `N#C/C(=C(/O)c1ccc(C(=O)c2ccccc2)cc1)c1nc2ccccc2[nH]1`?
Hep lipid drop: inactive; SR-BI uptake up: 243; SR-BI DiI inh: inactive; NOD2 RIPK2 PPI: inactive; TLR9-MyD88 inh: inactive

What do the screens show for `COc1ccc(N2CCN(C(CNS(=O)(=O)c3cc(F)ccc3F)c3cccnc3)CC2)cc1` (stereo unspecified)?
Hep lipid drop: inactive; TLR4 MyD88 comp: inactive; SR-BI uptake up: inactive; SR-BI DiI inh: inactive; NOD2 RIPK2 PPI: inactive; TLR9-MyD88 inh: inactive

How did CCC(C)NCCOCCOc1ccc(F)cc1 (stereo unspecified) do in these assays?
Hep lipid drop: inactive; TLR4 MyD88 comp: inactive; SR-BI uptake up: inactive; SR-BI DiI inh: inactive; NOD2 RIPK2 PPI: inactive; TLR9-MyD88 inh: inactive

How did CC(=O)Nc1ccc(NC(=O)c2ccnn2C)cc1 do in these assays?
NOD2 RIPK2 PPI: inactive; TLR9-MyD88 inh: inactive

Results for O=C(N/N=C/c1ccc(OC(F)F)cc1OC(F)F)c1cccc(S(=O)(=O)N2CCOCC2)c1 ?
Hep lipid drop: inactive; TLR4 MyD88 comp: inactive; SR-BI uptake up: inactive; SR-BI DiI inh: 82.8; NOD2 RIPK2 PPI: inactive; TLR9-MyD88 inh: inactive

What do the screens show for `COc1ccc(-c2nn(-c3ccccc3)cc2/C=C/C(=O)OCC(=O)Nc2ccc(C#N)cc2)cc1`?
Hep lipid drop: inactive; TLR4 MyD88 comp: inactive; SR-BI uptake up: inactive; SR-BI DiI inh: 87; NOD2 RIPK2 PPI: inactive; TLR9-MyD88 inh: inactive

How did COc1ccc(Nc2nc(N3CCN(C)CC3)nc3ccccc23)c(OC)c1 do in these assays?
Hep lipid drop: inactive; TLR4 MyD88 comp: inactive; SR-BI uptake up: inactive; SR-BI DiI inh: inactive; NOD2 RIPK2 PPI: inactive; TLR9-MyD88 inh: inactive

How did Cc1ccc(C)c(Nc2cc(C)nc3ncnn23)c1 do in these assays?
Hep lipid drop: inactive; SR-BI uptake up: 192.1; SR-BI DiI inh: inactive; NOD2 RIPK2 PPI: inactive; TLR9-MyD88 inh: inactive

What do the screens show for `CC(=NNC(=O)c1ccncc1)c1ccc2ccccc2c1O`?
SR-BI uptake up: inactive; SR-BI DiI inh: 127.1; NOD2 RIPK2 PPI: inactive; TLR9-MyD88 inh: inactive
